Values after ≈ are worked out from the molar mass of the structure shown.

One experiment has as its system Plasmodium falciparum. Briefly: Antiplasmodial activity against Plasmodium falciparum 3D7 assessed as reduction in parasite growth by measuring DNA content after 3 days by PicoGreen staining based FLUOstar omega microplate reader analysis. In kind it is functional, organism-based. The following applies: 3D7, 72 h. The essentials: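 Asynchronous cultures in 2% hematocrit, RPMI-1640 complete medium with 0.5% Albumax, under 5% O2/5% CO2/90% N2 at 37 °C. Diluted to 0.5% parasitemia, inhibitors 1.2 nM to 492.4 µM added at start. Growth read after 3 days as DNA content by PicoGreen fluorescence (485/528 nm). IC50 from 4-parameter nonlinear regression; technical duplicate, biological triplicate.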
Regarding `CC(=O)N(CCC(c1ccc(Cl)c(Cl)c1)P(=O)(OCOC(=O)C(C)(C)C)OCOC(=O)C(C)(C)C)OCc1ccc(C(C)C)cc1` (centres undefined), the half-maximal inhibitory concentration (IC50) (usually the concentration needed to halve the response being measured) turned out to be 13.9 µM.
Regarding `CC(=O)N(CCC(c1ccc(Cl)c(Cl)c1)P(=O)(OCOC(=O)C(C)(C)C)OCOC(=O)C(C)(C)C)OC(C)c1ccc(Cl)cc1` (centres undefined), the IC50 was determined as 30.1 µM.
Consider `CC(=O)N(CCC(c1ccc(Cl)c(Cl)c1)P(=O)(OCOC(=O)C(C)(C)C)OCOC(=O)C(C)(C)C)OCc1ccc(-c2ccccc2)cc1` (centres undefined), for which the concentration for half-maximal inhibition (IC50) was found to be 8.78 µM.
For the compound `CC(=O)N(CCC(c1ccc(Cl)c(Cl)c1)P(=O)(OCOC(=O)C(C)(C)C)OCOC(=O)C(C)(C)C)OCc1ccccc1` (centres undefined), the half-maximal inhibitory concentration (IC50) worked out at 41.6 µM.
As to `CC(=O)N(CCC(c1ccc(Cl)c(Cl)c1)P(=O)(OCOC(=O)C(C)(C)C)OCOC(=O)C(C)(C)C)OCc1ccc(-c2ccc(C(C)C)cc2)cc1` (centres undefined), the IC50 stood at 14.9 µM.
As to `CC(=O)N(CCC(c1ccc(Cl)c(Cl)c1)P(=O)(OCOC(=O)C(C)(C)C)OCOC(=O)C(C)(C)C)OC(C)c1ccc(C)cc1` (centres undefined), the IC50 turned out to be 31.9 µM.
On the same count and under the same terms, the result for `CC(=O)N(CCC(c1ccc(Cl)c(Cl)c1)P(=O)(OCOC(=O)C(C)(C)C)OCOC(=O)C(C)(C)C)OC(C)c1ccc(C(F)(F)F)cc1` (centres undefined) reads 23.8 µM; that for `CC(=O)N(O)CCC(c1ccc(Cl)c(Cl)c1)P(=O)(OCOC(=O)C(C)(C)C)OCOC(=O)C(C)(C)C` (centres undefined), 13 µM; that for `CC(=O)N(CCC(c1ccc(Cl)c(Cl)c1)P(=O)(OCOC(=O)C(C)(C)C)OCOC(=O)C(C)(C)C)OC(C)c1ccc(F)cc1` (centres undefined), 21.2 µM.
The same measure, in the same setting: the result for `CC(=O)N(CCC(c1ccc(Cl)c(Cl)c1)P(=O)(OCOC(=O)C(C)(C)C)OCOC(=O)C(C)(C)C)OC(C)c1ccccc1` (centres undefined) reads 5.22 µM; that for `CC(=O)N(CCC(c1ccc(Cl)c(Cl)c1)P(=O)(OCOC(=O)C(C)(C)C)OCOC(=O)C(C)(C)C)OCc1ccc2ccccc2c1` (centres undefined), 14 µM.
On the same count and under the same terms, the figure for `CC(=O)N(CCC(c1ccc(Cl)c(Cl)c1)P(=O)(OCOC(=O)C(C)(C)C)OCOC(=O)C(C)(C)C)OCCCCc1ccccc1` (centres undefined) is 13.9 µM.

In another experiment the test system is Mycobacterium tuberculosis. Description: Antibacterial activity against Mycobacterium tuberculosis H37Rv assessed as reduction in bacterial growth incubated for 2 weeks by macroscopic plate reader analysis. In kind it is functional. As to conditions: 336 h. The essentials: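 H37Rv grown in 7H9 broth with 0.08% NaCl, 0.4% glucose, 0.05% casitone and 0.05% tyloxapol, then diluted 1:500. Compounds were made as 20 mg/mL DMSO stocks and run as eleven 2-fold serial dilutions. Plates were held 2 weeks at 37 °C and MIC99 was read macroscopically. Three independent measurements.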
For `CC(=O)N(CCC(c1ccc(Cl)c(Cl)c1)P(=O)(OCOC(=O)C(C)(C)C)OCOC(=O)C(C)(C)C)OCc1ccc(C(C)C)cc1` (centres undefined), the MIC (as a rule, the least concentration at which growth counts as inhibited) stood at 17.8 µM (≈ 12.5 µg/mL).
With `CC(=O)N(CCC(c1ccc(Cl)c(Cl)c1)P(=O)(OCOC(=O)C(C)(C)C)OCOC(=O)C(C)(C)C)OC(C)c1ccc(Cl)cc1` (centres undefined), the MIC was 13.3 µM (≈ 9.43 µg/mL).
For the compound `CC(=O)N(CCC(c1ccc(Cl)c(Cl)c1)P(=O)(OCOC(=O)C(C)(C)C)OCOC(=O)C(C)(C)C)OCc1ccc(-c2ccccc2)cc1` (centres undefined), the MIC was found to be 17 µM (≈ 12.5 µg/mL).
For the compound `CC(=O)N(CCC(c1ccc(Cl)c(Cl)c1)P(=O)(OCOC(=O)C(C)(C)C)OCOC(=O)C(C)(C)C)OCc1ccccc1` (centres undefined), the minimal inhibitory concentration (MIC) came out at 9.5 µM (≈ 6.28 µg/mL).
Same read-out and setting: the figure for `CC(=O)N(CCC(c1ccc(Cl)c(Cl)c1)P(=O)(OCOC(=O)C(C)(C)C)OCOC(=O)C(C)(C)C)OCc1ccc(-c2ccc(C(C)C)cc2)cc1` (centres undefined) is greater than 128 µM; for `CC(=O)N(CCC(c1ccc(Cl)c(Cl)c1)P(=O)(OCOC(=O)C(C)(C)C)OCOC(=O)C(C)(C)C)OC(C)c1ccc(C)cc1` (centres undefined) it is 18.2 µM (≈ 12.5 µg/mL).
For the compound `CC(=O)N(CCC(c1ccc(Cl)c(Cl)c1)P(=O)(OCOC(=O)C(C)(C)C)OCOC(=O)C(C)(C)C)OC(C)c1ccc(C(F)(F)F)cc1` (centres undefined), the minimal inhibitory concentration (MIC) was greater than 134 µM.
Same read-out and setting: the result for `CC(=O)N(O)CCC(c1ccc(Cl)c(Cl)c1)P(=O)(OCOC(=O)C(C)(C)C)OCOC(=O)C(C)(C)C` (centres undefined) reads 8.1 µM (≈ 4.62 µg/mL); that for `CC(=O)N(CCC(c1ccc(Cl)c(Cl)c1)P(=O)(OCOC(=O)C(C)(C)C)OCOC(=O)C(C)(C)C)OC(C)c1ccc(F)cc1` (centres undefined), 6.6 µM (≈ 4.57 µg/mL).
For `CC(=O)N(CCC(c1ccc(Cl)c(Cl)c1)P(=O)(OCOC(=O)C(C)(C)C)OCOC(=O)C(C)(C)C)OC(C)c1ccccc1` (centres undefined), the minimum inhibitory concentration (MIC) stood at 3.9 µM (≈ 2.63 µg/mL).
On the same count and under the same terms, the figure for `CC(=O)N(CCC(c1ccc(Cl)c(Cl)c1)P(=O)(OCOC(=O)C(C)(C)C)OCOC(=O)C(C)(C)C)OCc1ccc2ccccc2c1` (centres undefined) is 8.8 µM (≈ 6.25 µg/mL); for `CC(=O)N(CCC(c1ccc(Cl)c(Cl)c1)P(=O)(OCOC(=O)C(C)(C)C)OCOC(=O)C(C)(C)C)OCCCCc1ccccc1` (centres undefined) it is 17.8 µM (≈ 12.5 µg/mL).

The values are drawn from ChEMBL document CHEMBL5576114, “Inhibition of DXR in the MEP pathway with lipophilic N-alkoxyaryl FR900098 analogs” (RSC Med Chem, 2024).
